Assays:
[1] = biological target: Sodium-dependent serotonin transporter (Homo sapiens) (UniProt P31645); assay: Displacement of [3H]-citalopram from human SERT stably expressed in HEK cell membranes at 10 uM incubated for 90 mins under dark condition by scintillation counting analysis relative to control
[2] = AUC (0 to infinity) in Sprague-Dawley rat at 10 mg/kg, iv; assay type: ADME, organism-based; parameters: dose 10 mg/kg, route intravenous, time infinity; conditions: in vivo
[3] = tested on: Rattus norvegicus; assay: Potentiation of WAY163909-induced neurobiological activity in Sprague-Dawley rat assessed as increase in number of rat choosing WAY163909 associated lever at 2 mg/kg, ip treated 15 mins prior to WAY163909 addition and measured after 15 mins in presence of 5HT2CR antagonist SB242084 by drug discrimination test (reference value: 53%); assay type: functional
In short: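 Two-lever FR20 drug discrimination in male Sprague-Dawley rats (n = 13) trained on WAY163909 0.75 mg/kg ip versus saline. SB242084 (0.5 mg/kg ip) given 15 min before WAY163909. Test compound (2 mg/kg ip) given 15 min before WAY163909 (0.5 mg/kg ip). Rats placed in chambers 15 min after WAY163909. Read-out is the percentage of rats choosing the WAY163909 lever.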

[4] = AUC (0 to infinity) in Sprague-Dawley rat at 20 mg/kg, po; assay type: ADME, organism-based; parameters: dose 20 mg/kg, time infinity, route oral; conditions: in vivo
[5] = biological target: D(1B) dopamine receptor (Homo sapiens) (UniProt P21918); assay: Displacement of [3H]-SCH23390 from human dopamine D5 receptor expressed in HEKT cell membranes at 10 uM incubated for 90 mins under dark condition by scintillation counting analysis relative to control
[6] = biological target: 5-HT2A receptor (Homo sapiens, UniProt P28223); assay: Displacement of [3H]-ketanserin from 5HT2A (unknown origin) at 10 uM incubated for 90 mins under dark condition by scintillation counting analysis relative to control; conditions: probe [3H]-ketanserin
[7] = biological target: Beta-1 adrenergic receptor (Homo sapiens) (UniProt P08588); assay: Displacement of [125I]-pindolol from human beta1 adrenergic receptor expressed in CHO FLp-In cell membranes at 10 uM incubated for 90 mins under dark condition by scintillation counting analysis relative to control
[8] = biological target: Alpha-1D adrenergic receptor (Homo sapiens) (UniProt P25100); assay: Displacement of [3H]-prazosin from human adrenergic alpha1D receptor at 10 uM incubated for 90 mins under dark condition by scintillation counting analysis relative to control
[9] = Fraction unbound in rat plasma; assay type: ADME, cell-free
In short: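 Free fraction measured in rat plasma.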

[10] = tested on: Rattus norvegicus; assay: Potentiation of WAY163909-induced neurobiological activity in Sprague-Dawley rat assessed as increase in number of rat choosing WAY163909 associated lever at 2 mg/kg, ip treated 15 mins prior to WAY163909 addition and measured after 15 mins by drug discrimination test (reference value: 53%); assay type: functional
[11] = biological target: Delta-type opioid receptor (Homo sapiens) (UniProt P41143); assay: Displacement of [3H]-DADLE from human delta opioid receptor stably expressed in HEK cell membranes at 10 uM incubated for 90 mins under dark condition by scintillation counting analysis relative to control
[12] = Apparent permeability across apical to basolateral side in MDCK-MDR1 cells; assay type: ADME, cell-based, Canis lupus familiaris; conditions: dog
[13] = Cmax in Sprague-Dawley rat at 10 mg/kg, iv; assay type: ADME, organism-based; parameters: dose 10 mg/kg, route intravenous; conditions: in vivo
In short: (§1)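 Male Sprague-Dawley rats, 200–250 g, n = 3/group, randomly assigned; dosed 10 mg/kg iv or 20 mg/kg po in 10% DMSO:90% HP-β-CD. Retro-orbital blood sampled predose and 0.08 (iv only), 0.25, 0.5, 1, 2, 4, 8, 24 h. Noncompartmental analysis; Cmax read directly from plasma concentration–time plot; mean ± SEM.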

[14] = biological target: T1, 5-hydroxytryptamine receptor 2C (Homo sapiens) (UniProt P28335); assay: Displacement of [3H]-mesulergine from human 5HT2C expressed in HEKT cell membranes at 10 uM incubated for 90 mins under dark condition by scintillation counting analysis relative to control
T1 sequence (whole entry): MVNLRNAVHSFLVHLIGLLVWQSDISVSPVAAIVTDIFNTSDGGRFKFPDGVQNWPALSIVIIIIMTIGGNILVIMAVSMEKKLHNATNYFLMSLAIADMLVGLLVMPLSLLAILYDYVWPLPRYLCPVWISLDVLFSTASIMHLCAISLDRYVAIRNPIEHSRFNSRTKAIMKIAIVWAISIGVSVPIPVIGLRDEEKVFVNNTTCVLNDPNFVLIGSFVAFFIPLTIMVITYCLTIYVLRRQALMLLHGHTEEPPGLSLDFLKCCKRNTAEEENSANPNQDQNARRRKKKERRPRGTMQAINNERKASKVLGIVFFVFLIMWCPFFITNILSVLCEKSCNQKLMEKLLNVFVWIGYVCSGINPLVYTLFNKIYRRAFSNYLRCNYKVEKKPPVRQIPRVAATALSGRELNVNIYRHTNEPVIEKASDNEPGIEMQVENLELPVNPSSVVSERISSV

[15] = biological target: 5-hydroxytryptamine receptor 1B (Homo sapiens) (UniProt P28222); assay: Displacement of [3H]-GR125743 from human 5HT1B stably expressed in HEK cell membranes at 10 uM incubated for 90 mins under dark condition by scintillation counting analysis relative to control
[16] = biological target: Sodium-dependent noradrenaline transporter (Homo sapiens, UniProt P23975); assay: Displacement of [3H]-nisoxetine from human NET stably expressed in HEK cell membranes at 10 uM incubated for 90 mins under dark condition by scintillation counting analysis relative to control
[17] = biological target: 5-hydroxytryptamine receptor 6 (Homo sapiens) (UniProt P50406); assay: Displacement of [3H]-LSD from human 5HT6 stably expressed in HEK cell membranes at 10 uM incubated for 90 mins under dark condition by scintillation counting analysis relative to control
[18] = Clearance in Sprague-Dawley rat at 10 mg/kg, iv; assay type: ADME, organism-based; conditions: in vivo
In short: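 Male Sprague-Dawley rats (200–250 g; n = 3/group) received a single iv dose in 10% DMSO:90% HP-β-CD. Retro-orbital blood was sampled before dosing and at 0.08, 0.25, 0.5, 1, 2, 4, 8 and 24 h. Plasma levels were measured. Parameters came from noncompartmental analysis, reported as mean ± SEM.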

[19] = biological target: D(3) dopamine receptor (Homo sapiens) (UniProt P35462); assay: Displacement of [3H]-N-methylspiperone from dopamine D3 receptor (unknown origin) at 10 uM incubated for 90 mins under dark condition by scintillation counting analysis relative to control
[20] = Oral bioavailability in Sprague-Dawley rat at 20 mg/kg; assay type: ADME, organism-based; conditions: in vivo; in short: as §1
[21] = biological target: Kappa-type opioid receptor (Homo sapiens) (UniProt P41145); assay: Displacement of [3H]-U69593 from kappa opioid receptor (unknown origin) at 10 uM incubated for 90 mins under dark condition by scintillation counting analysis relative to control
[22] = biological target: 5-HT2B receptor (Homo sapiens, UniProt P41595); assay: Displacement of [3H]-LSD from human 5HT2B stably expressed in HEK cell membranes at 10 uM incubated for 90 mins under dark condition by scintillation counting analysis relative to control; conditions: membranes of HEK cells stably expressing human 5HT2B, probe [3H]-LSD
[23] = biological target: CYP2D6 (Homo sapiens, UniProt P10635); assay: Inhibition of CYP2D6 (unknown origin) at 10 uM relative to control; assay type: ADME
In short: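 Each CYP isoform inhibition assay run with test compound at 10 µM; reported as percent inhibition.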

Chain of D(1B) dopamine receptor (Homo sapiens) (P21918 whole entry): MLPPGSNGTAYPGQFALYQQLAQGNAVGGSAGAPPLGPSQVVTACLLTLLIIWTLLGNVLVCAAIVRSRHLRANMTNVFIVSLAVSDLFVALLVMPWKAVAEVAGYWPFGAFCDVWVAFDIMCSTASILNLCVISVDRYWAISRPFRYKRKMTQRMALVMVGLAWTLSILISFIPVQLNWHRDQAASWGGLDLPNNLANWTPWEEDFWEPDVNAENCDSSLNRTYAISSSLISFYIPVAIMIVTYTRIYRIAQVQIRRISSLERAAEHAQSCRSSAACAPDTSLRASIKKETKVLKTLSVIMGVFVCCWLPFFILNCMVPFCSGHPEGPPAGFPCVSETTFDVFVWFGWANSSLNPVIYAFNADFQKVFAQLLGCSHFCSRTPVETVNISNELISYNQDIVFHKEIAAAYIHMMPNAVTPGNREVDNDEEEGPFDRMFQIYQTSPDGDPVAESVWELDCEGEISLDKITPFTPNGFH
Chain of CYP2D6 (P10635 whole entry, canonical isoform): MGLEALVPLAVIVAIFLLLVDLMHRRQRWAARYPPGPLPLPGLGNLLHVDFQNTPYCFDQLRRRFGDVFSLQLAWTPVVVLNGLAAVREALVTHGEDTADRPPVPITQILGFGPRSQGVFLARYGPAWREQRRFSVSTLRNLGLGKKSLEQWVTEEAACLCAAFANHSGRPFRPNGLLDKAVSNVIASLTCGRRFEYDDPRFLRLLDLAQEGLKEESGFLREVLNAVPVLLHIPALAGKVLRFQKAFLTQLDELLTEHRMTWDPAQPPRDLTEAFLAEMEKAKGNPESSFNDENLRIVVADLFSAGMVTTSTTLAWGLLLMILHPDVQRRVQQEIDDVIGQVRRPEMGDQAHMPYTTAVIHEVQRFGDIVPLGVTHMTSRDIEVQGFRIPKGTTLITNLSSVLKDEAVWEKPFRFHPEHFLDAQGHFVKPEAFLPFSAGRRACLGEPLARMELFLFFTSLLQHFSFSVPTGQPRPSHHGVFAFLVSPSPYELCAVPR
Chain of Beta-1 adrenergic receptor (Homo sapiens) (P08588 whole entry, looked up): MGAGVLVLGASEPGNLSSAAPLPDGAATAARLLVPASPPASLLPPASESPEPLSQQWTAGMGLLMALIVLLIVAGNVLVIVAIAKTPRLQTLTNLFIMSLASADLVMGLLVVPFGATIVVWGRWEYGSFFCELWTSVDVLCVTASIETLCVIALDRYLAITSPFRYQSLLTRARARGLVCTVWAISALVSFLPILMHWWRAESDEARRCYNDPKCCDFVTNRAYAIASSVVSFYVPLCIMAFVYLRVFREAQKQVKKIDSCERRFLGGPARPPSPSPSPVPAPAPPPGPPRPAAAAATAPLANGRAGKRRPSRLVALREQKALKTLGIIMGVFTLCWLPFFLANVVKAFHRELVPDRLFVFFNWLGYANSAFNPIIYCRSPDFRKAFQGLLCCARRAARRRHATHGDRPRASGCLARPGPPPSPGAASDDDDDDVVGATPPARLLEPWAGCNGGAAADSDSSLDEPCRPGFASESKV
Chain of D(3) dopamine receptor (Homo sapiens) (P35462 whole entry): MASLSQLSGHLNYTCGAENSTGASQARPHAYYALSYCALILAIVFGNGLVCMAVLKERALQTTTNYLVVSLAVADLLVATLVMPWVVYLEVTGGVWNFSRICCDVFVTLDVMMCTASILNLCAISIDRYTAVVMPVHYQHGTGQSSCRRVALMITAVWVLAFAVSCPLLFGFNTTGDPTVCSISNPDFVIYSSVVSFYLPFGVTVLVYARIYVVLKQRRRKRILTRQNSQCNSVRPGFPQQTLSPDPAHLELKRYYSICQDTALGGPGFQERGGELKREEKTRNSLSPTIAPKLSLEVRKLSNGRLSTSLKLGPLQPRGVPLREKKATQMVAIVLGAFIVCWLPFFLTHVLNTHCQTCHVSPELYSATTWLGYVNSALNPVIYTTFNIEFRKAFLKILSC
Chain of 5-hydroxytryptamine receptor 6 (Homo sapiens) (P50406 whole entry): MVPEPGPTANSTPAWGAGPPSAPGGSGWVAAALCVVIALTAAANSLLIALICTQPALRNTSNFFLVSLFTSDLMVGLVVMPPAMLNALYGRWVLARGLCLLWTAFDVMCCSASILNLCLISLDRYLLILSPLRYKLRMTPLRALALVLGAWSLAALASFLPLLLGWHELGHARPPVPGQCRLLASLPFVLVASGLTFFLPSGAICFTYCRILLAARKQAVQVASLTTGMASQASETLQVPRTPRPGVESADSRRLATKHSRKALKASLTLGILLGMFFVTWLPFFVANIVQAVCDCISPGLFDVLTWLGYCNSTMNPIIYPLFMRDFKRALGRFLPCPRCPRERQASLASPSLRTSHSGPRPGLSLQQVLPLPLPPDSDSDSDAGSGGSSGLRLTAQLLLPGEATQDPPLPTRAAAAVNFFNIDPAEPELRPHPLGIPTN
Chain of Alpha-1D adrenergic receptor (Homo sapiens) (P25100 whole entry): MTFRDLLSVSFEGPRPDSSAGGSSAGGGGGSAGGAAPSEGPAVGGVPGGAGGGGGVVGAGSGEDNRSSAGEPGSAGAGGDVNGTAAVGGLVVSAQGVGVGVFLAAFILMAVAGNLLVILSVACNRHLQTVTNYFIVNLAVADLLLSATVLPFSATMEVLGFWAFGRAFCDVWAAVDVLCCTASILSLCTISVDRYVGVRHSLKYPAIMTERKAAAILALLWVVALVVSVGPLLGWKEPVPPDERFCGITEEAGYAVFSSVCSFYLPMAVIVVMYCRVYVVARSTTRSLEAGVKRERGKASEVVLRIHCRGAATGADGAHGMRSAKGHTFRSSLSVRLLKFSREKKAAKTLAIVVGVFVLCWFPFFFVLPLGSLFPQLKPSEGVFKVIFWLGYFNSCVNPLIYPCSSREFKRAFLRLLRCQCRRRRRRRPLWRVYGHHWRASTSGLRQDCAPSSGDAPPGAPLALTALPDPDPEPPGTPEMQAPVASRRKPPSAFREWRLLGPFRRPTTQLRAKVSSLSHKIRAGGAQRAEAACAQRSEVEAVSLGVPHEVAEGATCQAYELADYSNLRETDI
Chain of Delta-type opioid receptor (Homo sapiens) (P41143 whole entry): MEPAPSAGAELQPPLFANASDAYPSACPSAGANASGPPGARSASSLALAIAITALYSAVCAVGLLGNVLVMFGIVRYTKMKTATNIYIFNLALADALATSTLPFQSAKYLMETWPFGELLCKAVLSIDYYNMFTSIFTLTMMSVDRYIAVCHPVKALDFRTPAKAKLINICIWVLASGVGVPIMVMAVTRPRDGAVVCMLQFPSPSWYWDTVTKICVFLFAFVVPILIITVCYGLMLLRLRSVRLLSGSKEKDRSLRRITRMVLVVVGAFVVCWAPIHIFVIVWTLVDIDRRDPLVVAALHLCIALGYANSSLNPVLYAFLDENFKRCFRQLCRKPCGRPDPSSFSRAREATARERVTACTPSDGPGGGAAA
Chain of 5-HT2B receptor (P41595 whole entry): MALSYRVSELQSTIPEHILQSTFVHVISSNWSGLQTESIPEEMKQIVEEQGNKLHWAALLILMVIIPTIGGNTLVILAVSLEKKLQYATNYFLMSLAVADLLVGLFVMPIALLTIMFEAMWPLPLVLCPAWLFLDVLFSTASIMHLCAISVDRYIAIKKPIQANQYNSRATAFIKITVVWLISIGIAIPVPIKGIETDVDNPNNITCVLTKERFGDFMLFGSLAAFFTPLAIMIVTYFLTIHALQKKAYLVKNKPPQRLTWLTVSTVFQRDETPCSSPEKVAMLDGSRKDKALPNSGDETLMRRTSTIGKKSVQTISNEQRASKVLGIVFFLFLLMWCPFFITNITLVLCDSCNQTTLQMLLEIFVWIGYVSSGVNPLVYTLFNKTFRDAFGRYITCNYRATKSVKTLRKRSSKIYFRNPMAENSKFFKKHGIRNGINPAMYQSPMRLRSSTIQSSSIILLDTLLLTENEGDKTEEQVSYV
Chain of Sodium-dependent serotonin transporter (Homo sapiens) (P31645 whole entry, looked up): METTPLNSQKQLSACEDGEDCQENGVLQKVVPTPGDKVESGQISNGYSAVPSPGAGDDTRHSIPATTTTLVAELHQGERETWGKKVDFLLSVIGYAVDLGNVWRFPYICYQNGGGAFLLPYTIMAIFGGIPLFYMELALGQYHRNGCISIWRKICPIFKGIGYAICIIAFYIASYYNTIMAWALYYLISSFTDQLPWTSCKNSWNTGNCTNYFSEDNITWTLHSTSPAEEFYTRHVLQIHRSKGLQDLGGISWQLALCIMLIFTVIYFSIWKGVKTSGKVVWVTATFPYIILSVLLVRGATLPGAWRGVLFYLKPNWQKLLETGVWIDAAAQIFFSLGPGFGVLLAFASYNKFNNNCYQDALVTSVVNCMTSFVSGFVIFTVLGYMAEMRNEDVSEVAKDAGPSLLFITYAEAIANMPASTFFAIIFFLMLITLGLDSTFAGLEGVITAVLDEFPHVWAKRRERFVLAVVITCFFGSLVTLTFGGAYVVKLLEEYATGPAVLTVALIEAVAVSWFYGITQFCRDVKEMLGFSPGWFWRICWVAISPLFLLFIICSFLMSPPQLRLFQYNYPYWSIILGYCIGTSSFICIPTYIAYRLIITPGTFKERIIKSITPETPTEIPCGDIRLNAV
Chain of 5-hydroxytryptamine receptor 1B (Homo sapiens) (P28222 whole entry): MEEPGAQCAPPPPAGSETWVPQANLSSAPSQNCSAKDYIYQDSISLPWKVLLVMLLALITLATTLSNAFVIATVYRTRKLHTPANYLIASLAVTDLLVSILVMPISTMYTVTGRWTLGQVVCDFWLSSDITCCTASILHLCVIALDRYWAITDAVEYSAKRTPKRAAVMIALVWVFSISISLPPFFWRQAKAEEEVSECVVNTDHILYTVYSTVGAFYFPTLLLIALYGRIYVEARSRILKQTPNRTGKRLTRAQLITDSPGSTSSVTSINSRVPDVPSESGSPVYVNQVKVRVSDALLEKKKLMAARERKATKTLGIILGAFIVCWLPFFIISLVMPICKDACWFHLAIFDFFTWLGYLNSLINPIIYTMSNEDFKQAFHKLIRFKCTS

Compound: O=C(NC[C@H](O)CO)[C@@H]1C[C@H](c2ccccc2)CCN1 (mixture of isomers)
- inhibition [1]: 47.5%
- AUC [2]: 3065.6 ng·h/mL
- Activity [3]: 0%
- AUC [4]: 2244.7 ng·h/mL
- inhibition [5]: 9.4%
- inhibition at 1.5 h, 10 µM [6]: -4.3%
- inhibition [7]: -7.7%
- inhibition [8]: -4.8%
- Fu [9]: 66%
- Activity [10]: 92%
- inhibition [11]: -6.1%
- Papp [12]: 0.04 ×10⁻⁶ cm/s
- Cmax [13]: 2408.6 ng/mL
- inhibition [14]: 26.9%
- inhibition [15]: 12.3%
- inhibition [16]: 74.4%
- inhibition [17]: 2.5%
- CL [18]: 54.7 mL/min/kg
- inhibition [19]: 19.4%
- F [20]: 36.3%
- inhibition [21]: 13.4%
- inhibition at 1.5 h, 10 µM [22]: -7.2%
- inhibition at 10 µM [23]: 1.9%
